HGIII-sPLA2 inh: human group III sPLA2 inhibitors, primary screen, biochemical, QFRET, BODIPY PC-A2 liposome substrate; Group 3 secretory phospholipase A2 (Homo sapiens), Q9NZ20; QFRET BODIPY PC-A2 liposome hydrolysis, fluorescence; inhibition, % at 12.2 µM; hit rate 0.56% among 370,000;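 active = inhibition above mean plus 3 SD of compounds lying within the high and low control bounds, cut at about 19% in these data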;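 also: 0% = median of test compound wells and 100% = no enzyme DMSO wells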
procasp7 counter: procaspase-7 activators, primary screen, counter-screen for procaspase-3 activator project, biochemical, absorbance, HTS, human | Caspase-7 (Homo sapiens), P55210 | recombinant procaspase-7, Ac-DEVD-pNA absorbance 405 nm; D23A/D198A/D206A triple mutant, cannot self-cleave; scale: DMSO 0, 5 µM enzyme 100 | activation, % at 8.5 µM | hit rate 0.093% among 330,000;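 active = percent activation above the screen-wide mean plus 3 SD, cut at about 25% in these data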
Target sequence (P55210 whole entry D23A/D198A/D206A): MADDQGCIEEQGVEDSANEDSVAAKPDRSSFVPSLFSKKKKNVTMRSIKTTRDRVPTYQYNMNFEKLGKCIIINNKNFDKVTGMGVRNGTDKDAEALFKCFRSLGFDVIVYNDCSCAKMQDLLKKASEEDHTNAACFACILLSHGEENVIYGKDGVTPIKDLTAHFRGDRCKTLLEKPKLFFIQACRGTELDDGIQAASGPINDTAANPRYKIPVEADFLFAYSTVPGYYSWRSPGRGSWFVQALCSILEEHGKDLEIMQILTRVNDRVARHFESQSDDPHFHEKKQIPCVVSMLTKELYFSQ
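Test system: Procaspase-7 triple mutant (PC-7 D3A). Also added: Ac-DEVD-pNA substrate, 400 µM as added. Schedule: 1 h enzyme–compound preincubation and 2 h substrate reaction, both 25 °C. Signal: p-Nitroaniline absorbance at 405 nm, read at 0 and 120 min. Control set: low DMSO alone, high DMSO plus 5 µM PC-7.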
PLC-beta3 inh: human PLC-beta3 inhibitors, primary screen, biochemical, fluorescence; 1-phosphatidylinositol 4,5-bisphosphate phosphodiesterase beta-3 (Homo sapiens), Q01970; Purified PLC-beta3, fluorogenic substrate; inhibition, % at 12.2 µM; hit rate 0.18% among 370,000; in the data active = inhibition above about 11%;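 also: 0% = median of compound wells on plate and 100% = full blocker control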
PLC-gamma1 inh: PLC-gamma1 enzyme inhibitors, primary screen, biochemical, fluorescence, purified enzyme. AID 720700, 2013. hit rate 0.84% among 370,000. inhibition, % at 12.2 µM. fluorogenic substrate; in the data active = inhibition above about 9.5%
proCasp3 act: activators of human procaspase-3 D3A mutant, primary screen, biochemical, absorbance, PC-3 D3A mutant, single concentration. AID 463141, 2010. Caspase-3 (Homo sapiens), P42574. hit rate 0.11% among 330,000. recombinant procaspase-3 D3A, Ac-DEVD-pNA absorbance 405 nm. activation, % at 8.5 µM;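 active = activation above the mean of all tested compounds plus 3 SD, cut at about 21% in these data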;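 also: 0% = DMSO alone and 100% = DMSO wells spiked with extra 5 µM PC-3 D3A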
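Assay system – Procaspase-3 D3A mutant, all three cleavage aspartates alanine · Controls – DMSO-only low control, 5 µM PC-3 D3A high control · Schedule – 1 h compound preincubation, 2 h substrate hydrolysis at 25 °C · Signal – 405 nm absorbance of p-nitroaniline, reads at 0 and 120 min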
sPLA2 confirm: human group III sPLA2 inhibitors, confirmation, biochemical, QFRET, triplicate | shares compounds with HGIII-sPLA2 inh | recombinant hGIII-sPLA2, BODIPY PC-A2 QFRET fluorescence | inhibition, % at 12.2 µM | hit rate 34% among 2,000 | AID 743280, 2014;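 active = mean inhibition across triplicates above the hit cutoff set in the earlier primary screen, cut at about 19% in these data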;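 also: 0% = enzyme with DMSO and 100% = DMSO wells lacking enzyme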
535nm interf: 535nm fluorescence optical interference, confirmation, artefact control for HGIII-sPLA2 inhibitor project, biochemical, QFRET. shares compounds with HGIII-sPLA2 inh. BODIPY FL product fluorescence interference. inhibition, % at 12.2 µM. hit rate 8.5% among 2,000;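 active = average inhibition above the solvent-only control mean plus 3 SD, cut at about 6% in these data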;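 also: 0% = DMSO with substrate plus product and 100% = DMSO with substrate alone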
BODIPY interf DR: 535nm fluorescence optical interference, dose response, artefact control for HGIII-sPLA2 inhibitor project, biochemical, QFRET. shares compounds with HGIII-sPLA2 inh. BODIPY FL product fluorescence interference, cell-free. IC50, µM. 240 tested, under 10 active;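 active = IC50 at or below 10 µM; inactive = IC50 above 10 µM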
Active calls of the source: *; x = no result shown. An excerpt weighted towards active compounds, which were near 1.6% of everything screened.

SMILES	HGIII-sPLA2 inh	procasp7 counter	PLC-beta3 inh	PLC-gamma1 inh	proCasp3 act	sPLA2 confirm	535nm interf	others
O=C(NC(=S)N1CCN(C/C=C/c2ccccc2)CC1)c1c(F)cccc1F	27*	0	-4	-2	-5	24*	-2
Nc1[nH]c(C(=O)c2ccccc2)c(-c2ccccc2C(F)(F)F)c1C(=O)c1cccs1	20*	x	-19	-13	x	10	-6
Oc1ccc(CCc2ccccc2)c2cccnc12	26*	x	-7	-9	x	21*	-3
Cc1cccc(N2C(=O)C3C4C=CC(C5CC45)C3C2=O)n1 (stereo unspecified)	-1	0	-3	2	-1	x	x
CCCCC(=O)NC(c1ccccc1Cl)c1ccc2cccnc2c1O (stereo unspecified)	28*	10	-15	-6	2	25*	-5
CCOC(=O)c1c(NC(=O)COC(=O)c2nccnc2N)sc(C(=O)N(C)C)c1C	-4	5	-111	-122	10	x	x
O=C(CCl)NNC(=O)c1c(O)c2ccccc2[nH]c1=O	23*	1	-10	-3	0	4	-4
CCCCC(=O)Oc1cc(C)[nH]c(=O)c1[N+](=O)[O-]	21*	-15	-2	7	2	1	-5
CCOc1ccccc1NC(=S)Nc1ncccc1C	23*	-9	0	1	-13	8	-3
O=C(c1ccccc1O)N1N=C(C(F)(F)F)CC1(O)c1ccc([N+](=O)[O-])cc1 (stereo unspecified)	21*	-2	-2	7	-5	13	5
CCCCSc1nc2c(c(=O)[nH]1)CCC2	20*	4	1	2	6	0	-3
CCc1ccc(NC(=O)Cc2ccc(OC)cc2)cc1	x	10	x	x	8	x	x
CN(C)S(=O)(=O)c1cccc(C(=O)Nc2ccc(N3CCOCC3)cc2)c1	25*	-9	-4	5	2	4	-2
Clc1ccc(/C=N/N2CCCCC2)cc1	17	3	2	5	-2	x	x
COc1cccc(CNC(=O)[C@H]2CCCN2C(=O)[C@H]2CCCN2C(=O)c2ccc(C)cc2)c1	22*	x	-1	2	x	-2	-10
COc1cc(N(C)C)ccc1C=c1c2ccccc2n2c1cc(-c1ccccc1)[n+]2C	45*	x	-23	-14	x	52*	-19	BODIPY interf DR=>122
COC(=O)c1sccc1NC(=O)CN(C)NS(=O)(=O)c1ccc(Cl)cc1	1	1	1	3	-6	x	x
CCN(Cc1cnn(C)c1)C(=O)c1ccc2nc(Cc3ccccc3F)oc2c1	-15	x	-1	2	x	x	x
CSc1nc(-c2ccc(Cl)cc2)nc(N)c1C#N	4	8	0	4	1	x	x
Cc1cccc(NC(=O)c2cc(-c3cc(C)ccc3O)n[nH]2)c1	-5	-5	1	1	4	x	x
O=C(CSc1nnc(CNC(=O)c2ccc(F)cc2)o1)NCc1ccc2c(c1)OCO2	0	8	-5	2	-8	x	x
COCCn1c(=NC(=O)c2ccc(S(=O)(=O)N3CCCc4ccccc43)cc2)sc2cc(S(C)(=O)=O)ccc21	20*	5	-10	-7	4	-8	-1
c1ccc2oc(-c3ccc(Nc4nc(N5CCOCC5)nc(N5CCOCC5)n4)cc3)nc2c1	1	x	-12	-2	x	x	x

High-throughput results deposited in PubChem BioAssay by The Scripps Research Institute Molecular Screening Center.
